These results are taken from ChEMBL document CHEMBL1131185, “Syntheses of new isodethiaazacephems as potent antibacterial agents” (1998).

The structures appear in SMILES notation. Values after ≈ are worked out from the molar mass of the structure shown.

In assay [1] the test system is Pseudomonas aeruginosa. Description: In Vitro minimal inhibitory concentration against Pseudomonas aeruginosa (1101-75). Type of assay: functional. Summed up:
(§1)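 Serial broth dilution in heart infusion broth. Inoculum was a 10^-4 dilution of an overnight culture. Seeded antibiotic-containing tubes were incubated 37 °C for 20 h. […] Values are the average of triplicate determinations.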

Assay [2] concerns Salmonella typhi. Description: In Vitro minimal inhibitory concentration against Salmonella typhi (O-901). The settings on record: Salmonella enterica. Type of assay: functional, Salmonella enterica subsp. enterica serovar Typhi. Summed up: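 Serial broth dilution MIC. Inoculum: overnight culture diluted 10^-4 in heart infusion broth. Seeded antibiotic-containing broth tubes incubated 20 h at 37 °C. MIC is the lowest concentration preventing visible growth. Concentrations tested up to 128 μg/mL. Values are the average of triplicate determinations.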

For assay [3], the system named is Klebsiella pneumoniae. Put plainly: In Vitro minimal inhibitory concentration against Klebsiella pneumoniae (NCTC 418). Type of assay: functional. Summed up:
as §1

Assay [4] concerns Staphylococcus aureus. Description: In Vitro minimal inhibitory concentration against Staphylococcus aureus (FDA 209P). The class given is functional. Summed up:
as §1

The test system of assay [5] is Escherichia coli. Description: In Vitro minimal inhibitory concentration against Escherichia coli (ATCC 39188). Type of assay: functional. Summed up: as §1

The MIC is the lowest concentration that inhibits growth of the organism. In the case of `CO/N=C(\C(=O)N[C@@H]1C(=O)N2C(C(=O)O)=C(COC(C)=O)CS[C@H]12)c1csc(N)n1` [CEFOTAXIME], the minimum inhibitory concentration (MIC) in assay [1] stood at 62.4 µg/mL (≈ 137 µM); in assay [2], 20.3 µg/mL (≈ 44.6 µM); in assay [3], 10.2 µg/mL (≈ 22.5 µM); in assay [4], 0.08 µg/mL (≈ 0.176 µM); in assay [5] it was 0.25 µg/mL (≈ 0.549 µM).

On to `O=C(Cc1ccccc1)N[C@@H]1C(=O)N2C(C(=O)O)=C(O)NC[C@H]12` (racemic), for which the MIC in assay [1] is more than 128 µg/mL; in assay [2], more than 128 µg/mL; in assay [3], more than 128 µg/mL; in assay [4], 29.5 µg/mL (≈ 93 µM); in assay [5], 94.7 µg/mL (≈ 298 µM).

For `CS(=O)(=O)OC1=C(C(=O)O)N2C(=O)[C@@H](NC(=O)Cc3ccccc3)[C@H]2CN1` (racemic), the minimum inhibitory concentration (MIC) in assay [1] was found to be 4.38 µg/mL (≈ 11.1 µM); in assay [2] it was 1.2 µg/mL (≈ 3.03 µM); in assay [3] it was 0.68 µg/mL (≈ 1.72 µM); in assay [4], 0.07 µg/mL (≈ 0.177 µM); in assay [5], 0.95 µg/mL (≈ 2.4 µM).

In the case of `CS(=O)(=O)OC1=C(C(=O)OCc2ccccc2)N2C(=O)[C@@H](NC(=O)Cc3ccccc3)[C@H]2CN1` (racemic), the MIC in assay [1], in assay [2], in assay [3], in assay [4] and in assay [5] was more than 128 µg/mL in each case.

As for `CS(=O)(=O)C1(C(=O)O)C(=O)NC[C@@H]2[C@H](NC(=O)Cc3ccccc3)C(=O)N21` (stereo not given in full), the MIC in assay [1] is 120 µg/mL (≈ 303 µM); in assay [2] it was 65.3 µg/mL (≈ 165 µM); in assay [3], 51 µg/mL (≈ 129 µM); in assay [4], 48.5 µg/mL (≈ 123 µM); in assay [5], 97.2 µg/mL (≈ 246 µM).

As to `CC1=C(C(=O)O)N2C(=O)[C@@H](NC(=O)Cc3ccccc3)[C@H]2SC1`, the minimal inhibitory concentration (MIC) in assay [1] was found to be 100 µg/mL (≈ 301 µM); in assay [2] it was 24.5 µg/mL (≈ 73.7 µM); in assay [3] it was 2.98 µg/mL (≈ 8.97 µM); in assay [4] it was 0.64 µg/mL (≈ 1.93 µM); in assay [5], 13.1 µg/mL (≈ 39.5 µM).

`CC1(C)S[C@@H]2[C@H](NC(=O)Cc3ccccc3)C(=O)N2[C@H]1C(=O)O` [PENICILLIN G]: the MIC is more than 128 µg/mL in assay [1]; more than 128 µg/mL in assay [2]; more than 128 µg/mL in assay [3]; 0.4 µg/mL (≈ 1.2 µM) in assay [4]; 2.3 µg/mL (≈ 6.88 µM) in assay [5].

Regarding `O=C(Cc1ccccc1)N[C@@H]1C(=O)N2C(C(=O)OCc3ccccc3)=C(OS(=O)(=O)C(F)(F)F)NC[C@H]12` (racemic), the MIC in assay [1], in assay [2], in assay [3], in assay [4] and in assay [5] was more than 128 µg/mL each time.

Consider `CS(=O)(=O)C1=C(O)NC[C@@H]2[C@H](NC(=O)Cc3ccccc3)C(=O)N12` (racemic), for which the MIC in assay [1], in assay [2], in assay [3], in assay [4] and in assay [5] was more than 128 µg/mL each time.

`O=C(Cc1ccccc1)N[C@@H]1C(=O)N2C(C(=O)O)=C(OS(=O)(=O)C(F)(F)F)NC[C@H]12` (racemic): the MIC in assay [1] was determined as 1.15 µg/mL (≈ 2.56 µM); in assay [2], 0.68 µg/mL (≈ 1.51 µM); in assay [3], 0.24 µg/mL (≈ 0.534 µM); in assay [4] it was 0.01 µg/mL (≈ 0.0223 µM); in assay [5] it was 0.09 µg/mL (≈ 0.2 µM).
